OX1R antag-1: antagonists of human orexin 1 receptor (OX1R) | Orexin/Hypocretin receptor type 1 (Homo sapiens), O43613 | OX1R-expressing cells, FRET antagonist read-out | inhibition, % at 6.6 µM | 1.8% of 330,000 active | AID 485270, 2010; in the data active means inhibition mostly above about 38%, no sharp cut-off; inactive means mostly below about 40%;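 further: 0% = agonist challenge alone and 100% = reference antagonist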
TAAR1 antagonist: human TAAR1 antagonists, primary screen, Fluo-8 calcium fluorescence, CHO RD-HGA16 cells; inhibition, % at 3 µM; Trace amine-associated receptor 1 (Homo sapiens), Q96RJ0; 1.5% of 360,000 active; AID 624466, 2012; antagonist;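 active means inhibition above a per-plate cutoff, the mean inhibition of test compounds on that plate plus 3 SD, cut at about 49% in these data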;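 further: 0% = DMSO plus EC80 beta-PEA response and 100% = DMSO alone without agonist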
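Material: RD-HGA16 CHO cells with stable hTAAR1 and Gα16; Dosing: single nominal final test compound concentration of 3 µM; Schedule: seeding 17-24 h prior, 75-min 37 °C, 30-min RT dye loading; Detection: kinetic Fluo-8 calcium fluorescence measurement; Measure: % inhibition from peak post-agonist over basal fluorescence ratio; Benchmarks: vehicle and agonist controls.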
CHO parental Ca: ATP-evoked calcium signal inhibitors, parental CHO, primary screen, counter-screen for OX1R antagonist project, cell-based, fluorescence, Fluo-8 calcium dye; parental CHO-K1, ATP-induced calcium, Fluo-8 fluorescence; inhibition, % at 5.6 µM; 0.63% of 330,000 active; AID 463079, 2010;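 active means inhibition above that plate's mean sample inhibition plus 3 SD, cut at about 26% in these data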;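 further: 0% = ATP-challenged DMSO wells and 100% = DMSO wells without ATP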
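Material – parental CHO cells · Reagent – ATP stimulus · Compound – single nominal dose of 5.6 µM per compound · Detection – Fluo-8 fluorescence · Read-out basis – percent inhibition of calcium signal · Controls – ATP-challenged DMSO wells low, unchallenged DMSO wells high · Repeats – no replicates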
OX1R antag-2: OX1R (HCRTR1) antagonists, primary screen, fluorescence, CHO/OX1R cells, Fluo-8 calcium, orexin A; Orexin/Hypocretin receptor type 1 (Homo sapiens), O43613; Fluo-8 calcium fluorescence; inhibition, % at 5 µM; 0.43% of 330,000 active; AID 434989, 2010;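 active means inhibition above its plate's threshold, mean inhibition of all tested compounds on the plate plus 3 SD, cut at about 37% in these data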;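 further: 0% = orexin A challenge wells and 100% = SB-334867-A antagonist wells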
TAAR1 ag: human TAAR1 agonists, primary screen, Fluo-8 calcium fluorescence, CHO RD-HGA16 cells. vehicle wells 0%, saturating PEA agonist 100%. 0.99% of 360,000 active. activation, % at 3 µM;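 active means activation above the mean activation of all test compounds in the run plus 3 SD, cut at about 38% in these data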
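System: CHO RD-HGA16 cells carrying human TAAR1 plus Gα16; Incubation: 17-24 h seeding, 75 min 37 °C dye, 30 min RT; Measured by: Fluo-8 fluorescence, 5 s baseline then 140 s kinetic read; Control set: DMSO and PEA EC100; Replication: single well for each compound.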
GPR7 antag: GPR7 receptor antagonists, primary screen, cell-based, fluorescence, single concentration; Neuropeptides B/W receptor type 1 (Homo sapiens), P48145; GPR7-expressing cells, fluorescence antagonist assay; inhibition, % at 4.4 µM; 1.1% of 290,000 active; AID 1861, 2009; in the data active means inhibition above about 16%, passing the limit was not always enough;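 further: cells stimulated with the agonist NPW; 0% = agonist with vehicle and 100% = vehicle without agonist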
Target sequence (P48145 whole entry, looked up): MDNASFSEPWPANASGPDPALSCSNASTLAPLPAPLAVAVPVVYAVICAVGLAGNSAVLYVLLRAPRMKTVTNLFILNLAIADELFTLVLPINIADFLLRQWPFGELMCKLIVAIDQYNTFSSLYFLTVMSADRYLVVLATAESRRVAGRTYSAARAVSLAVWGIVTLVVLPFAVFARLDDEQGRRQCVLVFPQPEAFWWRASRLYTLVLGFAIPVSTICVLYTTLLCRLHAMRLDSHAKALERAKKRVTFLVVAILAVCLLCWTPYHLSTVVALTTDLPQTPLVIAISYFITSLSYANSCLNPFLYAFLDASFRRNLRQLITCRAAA
TAAR1 nonsel count: nonselective antagonists in TAAR1 counter-screen cells, counter-screen for hTAAR1 antagonist project, cell-based, fluorescence, calcium. shares compounds with TAAR1 antagonist. counterscreen cell line, antagonist mode. inhibition, % at 3 µM. 77% of 2,400 active. AID 651780, 2012; in the data active means inhibition above about 22%;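 further: CHO-Ga16 host cells stimulated with ATP at an EC80 level; 0% = agonist EC80 plus vehicle and 100% = vehicle without agonist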
TAAR1 ant conf: human TAAR1 antagonists, retest of hits, confirmation, cell-based, fluorescence | shares compounds with TAAR1 antagonist | TAAR1-expressing cells, fluorescence antagonist read-out | inhibition, % at 3 µM | 40% of 2,400 active | AID 651785, 2012; in the data active means inhibition above about 49%;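 further: CHO-Ga16 host cells challenged with agonist PEA near its EC80; 0% = agonist at EC80 plus vehicle and 100% = vehicle with no agonist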
Ga16 nonsel ag: calcium activation in Ga16-expressing cells, counter-screen for TAAR1 antagonist project, cell-based, fluorescence | 18% of 2,400 active | shares compounds with TAAR1 antagonist | activation, % at 3 µM | agonist counterscreen; in the data active means activation above about 12%;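 further: 0% = vehicle wells and 100% = saturating stimulus response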
TAAR1 ag counter: TAAR1 activation by candidate antagonists – cell-based, fluorescence, counter-screen for TAAR1 antagonist project; shares compounds with TAAR1 antagonist; hTAAR1 cell line, agonist mode; activation, % at 3 µM; 2% of 2,400 active; in the data active means activation above about 37%;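 further: CHO cells stably expressing TAAR1 with calcium dye readout; 0% = DMSO vehicle and 100% = full agonist response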
Starred values were filed as active, the others as inactive; . = no result shown. Most compounds without a hit are left out; they make up all but 4.6% or so of the library.

SMILES	OX1R antag-1	TAAR1 antagonist	CHO parental Ca	OX1R antag-2	TAAR1 ag	GPR7 antag	TAAR1 nonsel count	TAAR1 ant conf	Ga16 nonsel ag	TAAR1 ag counter
COc1cccc(C(=O)N2CCC[C@@H]2C(=O)N2CCC[C@@H]2C(=O)NCc2ccccc2)c1	.	-29	.	.	1	.	.	.	.	.
COc1cc(/C=N/NC(=O)c2ccccn2)ccc1OC(=O)c1ccccc1Br	10	70*	-26	-20	7	-23	35*	53*	9	5
O=C(N[C@H](C(=O)N1CCC[C@H]1C(=O)NC1CCCC1)C1CCCCC1)c1ccccc1	.	3	.	.	1	.	.	.	.	.
CC(=O)Nc1ccc(NC2=C(Cl)C(=O)c3ccccc3C2=O)cc1	.	65*	.	.	-4	-4	40*	47	-3	-6
O=C(O)c1ccc(/C=N/NC(=O)c2cc3c(ccc4ccccc43)o2)cc1	3	9	5	-8	0	-1	.	.	.	.
COc1cccc(N2CCN(c3ncnc4c3cnn4-c3ccc(C)cc3C)CC2)c1	43*	96*	42*	39	4	-11	48*	65*	9	5
O=C(NCCN1CCC(n2c(=O)[nH]c3ccccc32)CC1)c1cc(F)cc(F)c1	.	-18	.	.	2	.	.	.	.	.
Cc1cc(C)n(CCNC(=O)[C@H]2O[C@@H](n3ccc(N)nc3=O)[C@H](O)[C@@H]2O)n1	.	-1	.	.	3	.	.	.	.	.
CCCCc1c(-c2ccccc2OC)ncn1CCc1cccc(OC)c1	.	17	.	.	25	.	.	.	.	.
CCOc1cc(/C=C(/C#N)c2nc3ccccc3[nH]2)ccc1Oc1ccc([N+](=O)[O-])cn1	25	65*	-8	-5	15	-5	54*	66*	10	7
Cc1nc(N)sc1C(=O)N/N=C/c1ccccc1[N+](=O)[O-]	31	3	-10	-15	9	8	.	.	.	.
CC(C)C[C@H](NC(=O)c1nc[nH]c1C(=O)NCC(=O)OCc1ccccc1)C(=O)OCc1ccccc1	3	67*	8	-21	11	1	21	53*	11	17
COc1cc(OC)cc(C(=O)Nc2nc(CC(=O)NCCc3ccccc3)cs2)c1	28	33	-40	-19	5	.	.	.	.	.
CC(C)C[C@H]1COc2cccc(N3CCCC3)c2S(=O)(=O)N1	.	-21	.	.	-1	.	.	.	.	.
CCCN(CC1CC1)C(=O)COC(=O)c1ccc2c(c1)C(=O)N(c1ccc(OCC)cc1)C2=O	18	55*	-13	-3	33	-10	30*	40	7	6
O=C(Nc1cccc(C(=O)Nc2ccc(Br)cc2)c1)c1ccccc1	4	76*	9	-6	14	-2	44*	57*	11	7
Nc1[nH]c(C(=O)c2ccccc2)c(-c2ccc3ccccc3c2)c1C(=O)NCc1cccc2ccccc12	.	-16	.	.	1	.	.	.	.	.
CC(=O)c1ccc(NC(=O)N2CCCC(C(=O)c3ccc4c(c3)OCO4)C2)cc1 (configuration not stated)	18	49*	-8	-33	10	-8	22*	35	11	11
